Experimental data taken from ChEMBL document CHEMBL1128358, “Synthesis of novel imidazobenzodiazepines as probes of the pharmacophore for "diazepam-insensitive" GABAA receptors” (J Med Chem, 1995).

Tests used:
[1] = target: GABA-A receptor; anion channel; assay: Binding affinity against Diazepam sensitive (DS) Gamma-aminobutyric acid A receptor; assay type: protein-complex assay, Rattus norvegicus
How it was run: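 [3H]Ro15-4513 displacement (~2 nM final) on washed cerebellar membranes from adult male Sprague-Dawley rats, ~100 µg tissue, 0.2 M NaCl, 50 mM Tris citrate pH 7.8. DI binding has 10 µM diazepam added. DS binding is total minus DI. Nonspecific binding uses 10 µM Ro15-1788.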

[2] = target: GABA-A receptor; anion channel; assay: Binding affinity against Diazepam insensitive (DI) Gamma-aminobutyric acid A receptor; assay type: protein-complex assay, Rattus norvegicus

| Compound | IC50 [1] [nM] | Ki [2] [nM] |
| --- | --- | --- |
| CN1Cc2c(CO)ncn2-c2ccc(Cl)cc2C1=O | > 1000 | > 1000 |
| CCOCc1ncn2c1CN(C)C(=O)c1cc(Cl)ccc1-2 | > 500 | > 1000 |
| COc1cccc(-n2[nH]c3c(cnc4ccccc43)c2=O)c1 | – | 26 |
| O=c1c2cnc3ccc(Cl)cc3c2[nH]n1-c1ccccc1 | – | 5.1 |
| COc1ccc2c(c1)ncc1c(=O)n(-c3ccccc3)[nH]c12 | – | 1.9 |
| COc1ccc2ncc3c(=O)n(-c4ccccc4)[nH]c3c2c1 | – | 47 |
| COc1ccc(-n2nc3c4cc(Cl)ccc4[nH]cc-3c2=O)cc1 | – | 1.9 |
| COc1ccc(-n2nc3c4ccc(OC)cc4[nH]cc-3c2=O)cc1 | – | 10 |
| CCOC(=O)c1ncn2c1CN(C)C(=O)c1cc(OCC)ccc1-2 | 7.07 | 40.9 |
| CCc1ncn2c1CN(C)C(=O)c1cc(Cl)ccc1-2 | > 500 | > 1000 |
| CCCCC(=O)c1ncn2c1CN(C)C(=O)c1cc(Cl)ccc1-2 | > 500 | > 1000 |
| CC(=O)c1ncn2c1CN(C)C(=O)c1cc(Cl)ccc1-2 | > 1000 | > 1000 |
| CN1Cc2c(CCl)ncn2-c2ccc(Cl)cc2C1=O | > 500 | > 1000 |
| CCCCCc1ncn2c1CN(C)C(=O)c1cc(Cl)ccc1-2 | > 1000 | > 1000 |
| COCc1ncn2c1CN(C)C(=O)c1cc(Cl)ccc1-2 | 514 | > 1000 |
| COc1ccc(-n2nc3c4ccccc4[nH]cc-3c2=O)cc1 | – | 9.3 |
| CCOC(=O)c1ncn2c1CN(C)C(=O)c1cc(OC)ccc1-2 | 2.47 | 23.8 |
| CC(C)N(Cc1ncn2c1CN(C)C(=O)c1cc(Cl)ccc1-2)C(C)C | > 1000 | > 1000 |
| CCN(CC)Cc1ncn2c1CN(C)C(=O)c1cc(Cl)ccc1-2 | > 1000 | > 1000 |
| O=C1C2C=Nc3ccccc3C2=NN1c1ccccc1 (configuration not stated) [CGS-8216] | – | 46 |
